Records with an inconclusive call do not appear.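 The calls were made as follows, unless noted: active = cell viability at or below a set limit in both duplicate runs, the limit being the all-compound median minus 4 SD (cut at about 23% in these data, passing the limit was not always enough); inconclusive = no clear call, values can overlap the other calls; inactive = the rest.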
Key:
[1] = S. cerevisiae growth inhibition in permissive medium (OD615), pilot counter-assay for S. cerevisiae lifespan shortening project, permissive growth control (AID 705;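 active = growth inhibition above 25% in both replicates, a cutoff set 3 SD above the mean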); conditions: OD615, 24 h, at 10 µM, stronger effect = higher value
In short: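 Material: engineered DeaD yeast; Compound: one dose 10 µM, DMSO 0.25% final; Detection: absorbance (optical density) at 615 nm; Buffer or medium: permissive raffinose/galactose medium; Timing: 24 h exposure, 30 °C.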

[2] = S. cerevisiae growth inhibition in restrictive medium, OD615, pilot screen, restrictive growth control, yeast lifespan reduction project (AID 706;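 active = growth inhibition above a set limit, 3 SD over mean compound inhibition, in both replicates, cut at about 43% in these data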;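 also: modified DeaD lifespan yeast strain shifted to restrictive glucose medium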); conditions: OD615, 48 h, at 10 µM, stronger effect = higher value
In short: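 Buffer or medium: restrictive glucose medium (CSMM-D); test system: modified S. cerevisiae; doses: single dose of 10 µM compound final, 0.25% DMSO; schedule: 48 h compound exposure at 30 °C; detection: absorbance (optical density) measured at 615 nm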

[3] = doxorubicin toxicity protection in MRP-1 cells – H69AR cells, CellTiter-Glo, duplicate, MRP-1 activator project, pilot screen (AID 807;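 active = viability increase at or above a cutoff of the median across tested compounds plus 3 SD, cut at about 8.5% in these data, passing the limit was not always enough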;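 also: compound pretreatment 18-22 h then 72 h combined with doxorubicin; 0% = doxorubicin alone and 100% = vehicle without doxorubicin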); conditions: H69AR viability with doxorubicin, CellTiter-Glo luminescence; at 10 µM; stronger effect = higher value
[4] = viability of HCT116 without oncogenic beta-catenin – human colon tumor cells, pilot screen (AID 823); conditions: HCT116 beta-catenin knockout viability, CellTiter-Glo, 60 h; at 10 µM; stronger effect = lower value;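 also: 0% = wells killed by 20 µM Hyamine and 100% = untreated DMSO cell wells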
[5] = viability of PTEN-null HCT116 cells – cell-based, HCT116 clonal line, CellTiter-Glo, pilot screen (AID 824;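 active = viability at or below 27.92% in each of two runs, the all-compound median minus 4 SD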;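 also: 0% = 20 µM Hyamine control and 100% = vehicle cell control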); conditions: HCT116 PTEN-deleted viability, 60 h, at 10 µM, stronger effect = lower value
[6] = RAM pathway blockade in budding yeast – dse1pr::URA3 reporter, 5-FOA selection, pilot screen (AID 869;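 active = inhibition over a set limit, the all-compound mean plus 3 SD, in both replicate runs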;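 also: 0% = DMSO wells with no growth and 100% = 10 µM 1-NA-PP1 with full growth; RAM network block rescues cells from 5-FOA so hits raise OD615 growth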); conditions: S. cerevisiae dse1pr::URA3 5-FOA growth, OD615, 2 d; at 10 µM; stronger effect = higher value; strain carries analog-sensitive mutant Cbk1 kinase
[7] = RAM signaling pathway blockade in yeast – S. cerevisiae, Pdr1DBD-CYC8 efflux-inhibited sensitized strain, primary screen (AID 1298;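 active = RAM network inhibition above 8.4% in each of two replicates, 3 SD over the compound average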;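 also: 0% = DMSO untreated cells without growth and 100% = 10 µM 1-NA-PP1 full growth; higher means more yeast growth rescued from 5-FOA killing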); conditions: S. cerevisiae cbk1-as DSE1-URA3 strain, 5-FOA growth OD615, 2 d; at 50 µM; stronger effect = higher value

COc1ccc(CC(=O)N2CCN=C2SC)cc1
inactive: growth inhibition [1] 3.24% | growth inhibition [2] -0.34% | viability increase [3] 1.06% | viability [4] 99.3% | viability [5] 103% | inhibition [6] 1.54% | RAM network inhibition [7] 0.48%

Cc1ccc(-n2ncc3c(NCCCN4CCOCC4)ncnc32)c(C)c1
inactive: growth inhibition [1] -6.19% | growth inhibition [2] 6.86% | viability increase [3] -1.79% | viability [4] 96.1% | viability [5] 93.9% | inhibition [6] 2.75% | RAM network inhibition [7] 0.42%

C1CCc2c(nc3nnnn3c2N2CCOCC2)C1
inactive: growth inhibition [1] -0.9% | growth inhibition [2] 3.85% | viability increase [3] 1.82% | viability [4] 107% | viability [5] 98.4% | inhibition [6] 1.07% | RAM network inhibition [7] 5.8%

COCC(C)NC(=O)c1ccc(N(C)C)cc1 (stereo unspecified)
inactive: growth inhibition [1] 2.19% | growth inhibition [2] 8.57% | viability increase [3] 2.2% | viability [4] 104% | viability [5] 94.5% | inhibition [6] 2.1% | RAM network inhibition [7] 0.51%

CCOC(=O)CNC(=O)c1cn(CC(C)C)c(=O)c2cc(OC)c(OC)cc12
inactive: growth inhibition [1] -5.46% | growth inhibition [2] -6.08% | viability increase [3] -1.77% | viability [4] 105% | viability [5] 101% | inhibition [6] -0.375% | RAM network inhibition [7] 4.17%

CCCc1ccc(OCC(O)CN2CCN(c3ccccc3)CC2)cc1 (stereo unspecified)
inactive: growth inhibition [1] 4.55% | growth inhibition [2] 3.57% | viability increase [3] -0.47% | viability [4] 83% | viability [5] 81.6% | inhibition [6] 0.325% | RAM network inhibition [7] 1.55%

C1CCC(Nc2nnnn2C2CCCCC2)CC1
inactive: growth inhibition [1] -16.8% | growth inhibition [2] -16.1% | viability increase [3] -2.17% | viability [4] 90.4% | viability [5] 92.5% | inhibition [6] 1.41% | RAM network inhibition [7] 3.33%

COCCCNC(=O)CN(c1ccc(Cl)c(Cl)c1)S(C)(=O)=O
inactive: growth inhibition [1] 0.93% | growth inhibition [2] -7.01% | viability increase [3] -1.44% | viability [4] 99.4% | viability [5] 101% | inhibition [6] 0.96% | RAM network inhibition [7] -0.77%

CCCCn1c(CNC(=O)c2cccs2)nc2ccccc21
inactive: growth inhibition [1] -5.02% | growth inhibition [2] -5.51% | viability increase [3] -3.7% | viability [4] 101% | viability [5] 94.5% | inhibition [6] -0.215% | RAM network inhibition [7] -1.56%

COc1ccc(S(=O)(=O)N2CCC(C(=O)NCCC3=CCCCC3)CC2)cc1OC
inactive: growth inhibition [1] -5.45% | growth inhibition [2] -0.575% | viability increase [3] -0.8% | viability [4] 96.2% | viability [5] 96.9% | inhibition [6] 1.67% | RAM network inhibition [7] 4.24%

Cn1c(NCCO)nc2c(c1=O)C1(CCCCC1)Cc1ccccc1-2
inactive: growth inhibition [1] -13.2% | growth inhibition [2] -9.4% | viability increase [3] -2.31% | viability [4] 84% | viability [5] 76% | inhibition [6] 2.31% | RAM network inhibition [7] 5%

COc1ccc(-c2nnc(SCC(=O)NC3CCCCC3)o2)cc1OC
inactive: growth inhibition [1] -3.22% | growth inhibition [2] 1.43% | viability increase [3] -2.07% | viability [4] 98.5% | viability [5] 98.4% | inhibition [6] 1.34% | RAM network inhibition [7] 2.65%

O=C(c1ccccc1)c1ccc2nc(N3CCN(C(=O)c4ccco4)CC3)c3nncn3c2c1
inactive: growth inhibition [1] -3.47% | growth inhibition [2] 11.3% | viability increase [3] -3.94% | viability [4] 65.3% | viability [5] 72.7% | inhibition [6] 2.05% | RAM network inhibition [7] -0.16%

COc1ccc(Br)cc1CNC(=O)C1CCC(=O)N1C(C)C (stereo unspecified)
inactive: growth inhibition [1] 6.52% | growth inhibition [2] 4.42% | viability increase [3] -2.9% | viability [4] 91.7% | viability [5] 94.7% | inhibition [6] 1.99% | RAM network inhibition [7] 3.58%

COc1ccc(-n2nc3c(c2NC(=O)C24CC5CC(CC(C5)C2)C4)CS(=O)C3)cc1 (stereo unspecified)
inactive: growth inhibition [1] 1.36% | growth inhibition [2] 9.3% | viability increase [3] -0.78% | viability [4] 97.2% | viability [5] 93.5% | inhibition [6] -0.08% | RAM network inhibition [7] -1.31%

COc1ccc2ccccc2c1C1CC(=O)N2CN(C3CCCCC3)CSC2=C1C#N (stereo unspecified)
inactive: growth inhibition [1] 2.87% | growth inhibition [2] 25.4% | viability increase [3] -4.9% | viability [4] 81.3% | viability [5] 76.4% | inhibition [6] 2.05% | RAM network inhibition [7] 4.86%

Cc1ccccc1-c1nc(CS(=O)CC(=O)NCCN2CCOCC2)c(C)o1 (stereo unspecified)
inactive: growth inhibition [1] 0.43% | growth inhibition [2] 1.41% | viability increase [3] -1.4% | viability [4] 101% | viability [5] 91.2% | inhibition [6] 1.11% | RAM network inhibition [7] 9.97%

CCOC(=O)c1ccc(N2CSC3=C(C#N)C(c4ccc(OC)cc4OC)CC(=O)N3C2)cc1 (stereo unspecified)
inactive: growth inhibition [1] 6.21% | growth inhibition [2] 24.4% | viability increase [3] -4.16% | viability [4] 92.3% | viability [5] 93.2% | inhibition [6] 2.44% | RAM network inhibition [7] 1.72%

Source: PubChem BioAssay
